Compound activity deposited in PubChem by several laboratories.
CHT block: inhibitors of human choline transporter CHT. CHT-expressing cells, membrane potential dye, choline response; stronger effect = lower value. B-score at 10 µM. 310,000 compounds, 0.86% hits. AID 488975;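 active = B-score over 3 SD under the library average, and starting fluorescence ratio not unusually high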;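 note: choline stimulus applied at its EC90 after an EC20 pre-addition; B-score computed on integrated fluorescence ratio after choline addition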
Target sequence (Q9GZV3 whole entry, looked up): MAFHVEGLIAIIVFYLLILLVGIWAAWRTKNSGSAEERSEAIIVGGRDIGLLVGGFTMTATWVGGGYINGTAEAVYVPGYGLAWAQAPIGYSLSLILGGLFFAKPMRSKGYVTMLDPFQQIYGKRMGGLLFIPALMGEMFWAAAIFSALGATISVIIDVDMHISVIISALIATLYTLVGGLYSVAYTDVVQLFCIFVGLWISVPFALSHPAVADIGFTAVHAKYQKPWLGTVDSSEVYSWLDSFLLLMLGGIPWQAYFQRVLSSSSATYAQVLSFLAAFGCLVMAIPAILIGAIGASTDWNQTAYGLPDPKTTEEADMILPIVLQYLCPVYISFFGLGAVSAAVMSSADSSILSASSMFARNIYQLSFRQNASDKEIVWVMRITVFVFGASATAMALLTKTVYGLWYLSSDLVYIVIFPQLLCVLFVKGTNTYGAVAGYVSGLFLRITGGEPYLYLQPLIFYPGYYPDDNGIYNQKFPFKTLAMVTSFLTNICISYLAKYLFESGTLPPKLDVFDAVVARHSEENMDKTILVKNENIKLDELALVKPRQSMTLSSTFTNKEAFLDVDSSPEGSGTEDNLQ
CHT allo act: allosterically activates the human high affinity choline transporter; CHT-expressing cells, membrane potential dye, choline EC20; stronger effect = higher value; LV-AA mutant CHT in HEK293 cells; B-score at 10 µM; 310,000 compounds, 0.49% hits; AID 488977;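 active = initial fluorescence not abnormally high and integrated response B-score, plate-corrected, over 3 SD above library mean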
PolyA inhibitor: blocks polyadenylation in yeast reporter cells | S. cerevisiae SKY197-pL101 polyadenylation reporter, beta-gal luminescence; efflux-impaired pdr1/pdr3 knockout yeast; score 100 = 6 SD above DMSO | 300,000 compounds, 0.02% hits | activity score, % at 12 µM | AID 1875;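 active = lowest replicate activity score at least 50, where 100 means six control SD above control mean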;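 note: yeast exposed to compound for 9 h at 30 °C; higher score means more reporter readthrough which indicates perturbed polyadenylation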
T cruzi inh: T. cruzi replication inhibition; T. cruzi beta-gal in NIH3T3, luminescence, 90 h; inhibition, % (no concentration beside the values); 300,000 compounds, 1.4% hits;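 active = mean inhibition across valid replicates above about 55%, limit read from the data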;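 note: signal also drops with host cell toxicity which is not excluded here; higher percent means less beta-gal luminescence so fewer parasites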
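Assay system: NIH/3T3 fibroblasts plus reporter T. cruzi. Amount: NIH/3T3 cells, 5,000 per well. Buffer or medium: DMEM, 2% fetal bovine serum. Doses: compound pinned at 50 nL/well, DMSO. Schedule: ≥90 h infection period, 3 h prior cell attachment. Signal: luminescent β-galactosidase signal after 60 min lysis. Read-out: parasite load inhibition, %.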
A number is an active result. An excerpt weighted towards active compounds, which were near 2.6% of everything screened.

CCc1c(-c2ccccc2)nc2sc3c(c2c1N)CCCC3 was read as CHT block inactive, CHT allo act inactive, PolyA inhibitor inactive and T cruzi inh 55.
Screening Cc1c(OC(C)C(=O)NCc2ccncc2)ccc2c3c(c(=O)oc12)CCCC3 (stereo not given) returned CHT block -4.99, CHT allo act inactive, PolyA inhibitor inactive and T cruzi inh inactive.
Screening COc1cc(CN2CCN(Cc3cccc(OC)c3OC)CC2)cc(OC)c1 returned CHT block inactive, CHT allo act inactive, PolyA inhibitor inactive and T cruzi inh inactive.
CCN(CC)CCN(C(=O)c1ccc(S(=O)(=O)N2CCCCC2)cc1)c1nc2cc3c(cc2s1)OCO3 was read as CHT block inactive, CHT allo act inactive, PolyA inhibitor inactive and T cruzi inh 63.
c1cncc(CSc2nnc(-c3cccnc3)n2Cc2ccco2)c1 was read as PolyA inhibitor inactive and T cruzi inh inactive.
Screening CC(C)CCOC(=O)C[N+](C)(C)CCOC1CC2CCC1(C)C2(C)C (stereo not given) returned CHT block inactive, CHT allo act inactive, PolyA inhibitor inactive and T cruzi inh 61.
COc1ccc(C)cc1NS(=O)(=O)c1ccc2c(c1)CCN2C(C)=O was read as CHT block inactive, CHT allo act inactive, PolyA inhibitor inconclusive and T cruzi inh inactive.
For C/C(Cl)=C/Cc1c(C)[nH]c2ccc(C)cc2c1=O the results were CHT block inactive, CHT allo act inactive, PolyA inhibitor inactive and T cruzi inh 70.6.
Screening CN1CCC(OC(=O)c2ccc(Cl)cc2Cl)CC1 returned CHT block inactive, CHT allo act inactive, PolyA inhibitor inactive and T cruzi inh 58.
Screening CCN1CCN(c2cc(C)c3cc(NC(=S)N4CCN(c5ccccc5)CC4)ccc3n2)CC1 returned CHT block inactive, CHT allo act inactive, PolyA inhibitor inactive and T cruzi inh 58.
Cc1ccc(S(=O)(=O)N2CCC(=O)N(C(COCc3ccc(Cl)cc3Cl)Cc3ccccc3)CC2)cc1 (stereo not given) was read as CHT block inactive, CHT allo act inactive, PolyA inhibitor inactive and T cruzi inh 75.
`N#Cc1ccc(OCCN2CCc3ccccc3C2)cc1` gave CHT block inactive, CHT allo act inactive, PolyA inhibitor inactive and T cruzi inh inactive.
`O=C(CNC(=O)c1cccs1)OCc1c(F)cccc1Cl` gave CHT block inactive, CHT allo act inactive, PolyA inhibitor inactive and T cruzi inh inactive.
For Cc1ccc(CN(C)CCc2ccccn2)cc1 the results were CHT block inactive, CHT allo act inactive, PolyA inhibitor inactive and T cruzi inh 66.9.
For CCOc1ccc(C(=O)Nc2ccc(Cc3ccncc3)cc2)cc1Br the results were CHT block inactive, CHT allo act inactive, PolyA inhibitor inactive and T cruzi inh 74.
For Cc1c(C)c2ccc(OC(C)C(=O)NCc3ccccn3)cc2oc1=O (stereo not given) the results were CHT block inactive, CHT allo act inactive, PolyA inhibitor inactive and T cruzi inh inactive.
Screening Oc1ccc(N2CCN(c3ccnc4cc(Cl)ccc34)CC2)cc1 returned CHT block inactive, CHT allo act inactive, PolyA inhibitor inactive and T cruzi inh inactive.
For CC(C)COCc1ccc(O)c2ncccc12 the results were CHT block inactive, CHT allo act inactive, PolyA inhibitor inactive and T cruzi inh inactive.
CS(=O)(=O)c1cccc(NC(=O)c2ccc(Cl)c(Cl)c2)c1 was read as CHT block inactive, CHT allo act inactive, PolyA inhibitor inactive and T cruzi inh 58.
CCC(C)OC(=O)C[N+](C)(C)CCOC1CC2CCC1(C)C2(C)C (stereo not given) was read as CHT block inactive, CHT allo act inactive, PolyA inhibitor inactive and T cruzi inh 64.
Screening CCC1Oc2ccc(C)cc2N(CC(=O)N(Cc2cccnc2)Cc2cccc(F)c2)C1=O (stereo not given) returned CHT block inactive, CHT allo act inactive, PolyA inhibitor inactive and T cruzi inh 59.
Screening Cc1ccc(-c2nc(Nc3cccc(O)c3)c3ccccc3n2)cc1 returned CHT block inactive, CHT allo act inactive, PolyA inhibitor inactive and T cruzi inh inactive.
For CCOC(=O)c1sc(NC(=O)c2ccc(S(=O)(=O)N(C)C)cc2)cc1C the results were CHT block inactive, CHT allo act inactive, PolyA inhibitor inactive and T cruzi inh 65.
